SMILES strings stand for the structures. “Also recorded” adds a separate entry of the source. Like-named read-outs stand apart in the source and are kept apart here.

Data set [1] addresses T1, bovine plasma amine oxidase (BPAO) (Bos taurus, UniProt Q29437).
T1 sequence (Q29437 17-762): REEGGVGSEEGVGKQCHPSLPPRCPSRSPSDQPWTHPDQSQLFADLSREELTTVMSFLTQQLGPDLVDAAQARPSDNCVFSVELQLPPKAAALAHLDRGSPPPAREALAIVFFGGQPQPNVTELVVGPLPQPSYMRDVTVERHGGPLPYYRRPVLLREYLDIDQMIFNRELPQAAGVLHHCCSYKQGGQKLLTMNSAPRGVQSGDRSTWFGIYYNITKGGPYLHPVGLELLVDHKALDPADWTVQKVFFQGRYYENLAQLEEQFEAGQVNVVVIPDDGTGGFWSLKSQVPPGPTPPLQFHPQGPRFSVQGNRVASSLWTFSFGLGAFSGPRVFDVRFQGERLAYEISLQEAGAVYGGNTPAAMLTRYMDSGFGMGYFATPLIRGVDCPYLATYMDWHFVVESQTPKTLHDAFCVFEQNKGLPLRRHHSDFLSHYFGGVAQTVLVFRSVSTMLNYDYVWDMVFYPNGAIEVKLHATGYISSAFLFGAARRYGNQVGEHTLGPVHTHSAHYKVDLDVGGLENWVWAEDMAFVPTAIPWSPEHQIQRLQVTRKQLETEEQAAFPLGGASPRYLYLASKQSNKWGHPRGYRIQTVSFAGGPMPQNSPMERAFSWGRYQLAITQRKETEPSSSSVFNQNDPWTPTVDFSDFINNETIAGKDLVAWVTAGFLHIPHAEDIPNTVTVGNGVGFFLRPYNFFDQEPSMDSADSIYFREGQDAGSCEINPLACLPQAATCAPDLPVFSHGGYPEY
The data set is described as follows: Substrate activity with BPAO. It counts as biochemical. The following applies: kcat/Km relative to BA = 1.

For data set [2], the target named is T2, BPAO (Bos taurus, UniProt Q29437).
T2 sequence (Q29437 17-762): T1 sequence (Q29437 17-762)
The data set is described as follows: Selectivity: initial oxidation velocity with BPAO. It counts as biochemical, bovine. Particulars: for V0: 30 °C, 250 nm. In short, it runs like this:
(§1)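 Purified enzyme was diluted into 20 µM fluorogenic amine substrate in 0.1 M pH 7.2 phosphate buffer, or into 5 mM benzylamine in 50 mM pH 7.2 phosphate buffer, at 30 °C. Absorbance at 250 nm was followed for 30 s. Slopes were converted to nM s−1 using extinction coefficients of the aldehyde products at 250 nm.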

In data set [3] the target is Arthrobacter globiformis amine oxidase (AGAO) (Arthrobacter globiformis, UniProt P46881). The data set is described as follows: Selectivity: initial oxidation velocity with AGAO. It counts as biochemical. The following applies: for V0: 30 °C, 250 nm. In a few lines:
as §1

For data set [4], the target named is T3, Pichia pastoris lysyl oxidase (PPLO) (Komagataella pastoris, UniProt Q96X16).
T3 sequence (Q96X16 19-787): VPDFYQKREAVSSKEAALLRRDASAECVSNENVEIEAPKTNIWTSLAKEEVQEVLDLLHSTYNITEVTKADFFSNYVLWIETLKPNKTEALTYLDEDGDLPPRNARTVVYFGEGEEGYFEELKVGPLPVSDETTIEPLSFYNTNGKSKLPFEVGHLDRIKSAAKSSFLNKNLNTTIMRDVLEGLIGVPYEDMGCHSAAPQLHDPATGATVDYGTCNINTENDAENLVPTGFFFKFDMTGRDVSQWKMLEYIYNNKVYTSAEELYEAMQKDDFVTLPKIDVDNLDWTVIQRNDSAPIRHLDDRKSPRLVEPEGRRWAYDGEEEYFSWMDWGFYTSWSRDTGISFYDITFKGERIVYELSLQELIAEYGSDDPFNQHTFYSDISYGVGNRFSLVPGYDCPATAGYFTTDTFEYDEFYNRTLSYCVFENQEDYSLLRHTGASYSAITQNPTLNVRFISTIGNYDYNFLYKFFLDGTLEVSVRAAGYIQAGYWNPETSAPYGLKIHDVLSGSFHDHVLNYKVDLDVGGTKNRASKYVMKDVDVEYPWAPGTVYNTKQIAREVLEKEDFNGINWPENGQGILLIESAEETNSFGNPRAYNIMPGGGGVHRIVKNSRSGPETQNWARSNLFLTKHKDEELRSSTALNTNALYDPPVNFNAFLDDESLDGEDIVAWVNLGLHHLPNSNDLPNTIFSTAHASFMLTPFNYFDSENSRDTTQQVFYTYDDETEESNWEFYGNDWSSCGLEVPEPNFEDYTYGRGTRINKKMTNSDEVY
The data set is described as follows: Selectivity: initial oxidation velocity with PPLO. It is filed as biochemical. The following applies: for V0: 30 °C, 250 nm. In short, it runs like this: as §1

The test system of data set [5] is rat liver monoamine oxidase (MAO-B). The data set is described as follows: Selectivity: initial oxidation velocity with rat liver MAO-B. It is filed as biochemical. Particulars: for V0: 30 °C, 250 nm, rat liver mitochondria. In short, it runs like this:
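MAO-B source: isolated rat liver mitochondria, protein by biuret (BSA standard). Thawed suspension in mannitol/sucrose/MOPS pH 7.4 diluted with 0.1 M pH 7.2 phosphate containing 0.25% Triton X-100, warmed to 30 °C. Aliquot added to 20 µM test amine (0.1 M phosphate) or 5 mM benzylamine (50 mM phosphate). A250 followed 30 s at 30 °C; rates via extinction coefficients.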

Data set [6] concerns the target T4, porcine kidney diamine oxidase (pkDAO) (Sus scrofa, UniProt Q9TRC7).
T4 sequence (Q9TRC7 25-755): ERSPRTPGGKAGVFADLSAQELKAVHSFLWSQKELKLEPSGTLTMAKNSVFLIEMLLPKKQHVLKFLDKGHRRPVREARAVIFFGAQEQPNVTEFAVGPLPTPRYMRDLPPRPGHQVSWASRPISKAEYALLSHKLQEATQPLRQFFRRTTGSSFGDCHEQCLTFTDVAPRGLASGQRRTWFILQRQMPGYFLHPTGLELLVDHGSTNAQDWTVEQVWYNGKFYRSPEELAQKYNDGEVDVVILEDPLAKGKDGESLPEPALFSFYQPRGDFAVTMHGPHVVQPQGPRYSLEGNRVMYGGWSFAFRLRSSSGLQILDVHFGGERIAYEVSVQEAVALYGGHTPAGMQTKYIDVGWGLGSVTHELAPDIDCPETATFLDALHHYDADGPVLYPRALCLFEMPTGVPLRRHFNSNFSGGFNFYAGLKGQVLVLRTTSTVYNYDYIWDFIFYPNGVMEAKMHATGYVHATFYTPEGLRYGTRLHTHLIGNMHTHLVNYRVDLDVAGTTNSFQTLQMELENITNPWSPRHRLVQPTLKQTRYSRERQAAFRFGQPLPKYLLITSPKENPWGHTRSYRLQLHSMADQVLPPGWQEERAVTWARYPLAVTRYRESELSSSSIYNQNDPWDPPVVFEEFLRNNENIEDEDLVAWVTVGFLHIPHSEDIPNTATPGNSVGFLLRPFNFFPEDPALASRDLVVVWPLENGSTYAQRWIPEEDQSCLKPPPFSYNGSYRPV
The data set is described as follows: Selectivity: initial oxidation velocity with pkDAO. Particulars: for V0: 37 °C, 250 nm. It counts as biochemical. In short, it runs like this:
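Porcine kidney DAO (from 10 mg/mL stock) in 0.1 M pH 7.2 phosphate buffer, equilibrated at 37 °C. Test amine (final 20 µM) or p-xylylenediamine (final 1.5 mM) was added. Absorbance at 250 nm was read for 30 s at 37 °C. Rates were computed using a literature extinction coefficient for p-(aminomethyl)benzaldehyde.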

The next data set in a line: Solubility. It counts as physicochemical.
Data set [7] has as its target T2, BPAO. The data set is described as follows: Inhibition of BPAO evaluated with the new fluorometric assay. It is filed as biochemical, bovine. In short, it runs like this: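 BPAO (50 nM) in 0.1 M pH 7.2 phosphate buffer, held 5 min at 2 °C, then given test inhibitor (final 1–10 µM; repeat at 30 °C with 0.125–2 µM). Aliquots taken over time and assayed at 30 °C: 10 µM fluorogenic amine substrate, emission 453 nm (λex 350 nm), 30 s. Residual activity relative to an inhibitor-free control; t1/2 per concentration fed Kitz–Wilson plot.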

Data set [8] concerns the target T2, BPAO. The following applies: ref 8d, cited from earlier work.
The mark [9] stands for this setting: BA 5 mM in 50 mM pH 7.2 phosphate buffer.
Where [10] appears, read: 12 20 µM in 0.1 M pH 7.2 phosphate buffer.

`NCc1ccccc1` [BA, benzylamine, reference compound] had a relative activity in data set [1] (UV-vis spectrophotometry) of 1. Moreover, the V0 at BPAO [2] (setting [9]) was 82.8 nM/s; in [3] (setting [9]), 54.7 nM/s; in [4] (setting [9]), 67.2 nM/s; in [5] (setting [9]), 103.1 nM/s.
Regarding `NCc1ccc(CN)cc1` [PXDA, p-xylylenediamine, reference compound], the V0 in data set [6] (PXDA 1.5 mM in 0.1 M pH 7.2 phosphate buffer) is 51.8 nM/s.
Regarding `COc1ccc2cc(CN)ccc2c1.Cl` [compound 1, 6-Methoxy-2-naphthalenemethaneamine hydrochloride], the relative activity in [1] (UV-vis spectrophotometry) and in [1] (fluorescence spectrophotometry) was 2.2 each time. In the data set “Solubility”, the “solubility (in words)” value was “poor solubility; also recorded: poorly soluble”.
As for `Cl.Cl.NCCOc1ccc2cc(CN)ccc2c1` [compound 9, 2-(6-(Aminomethyl)naphthalen-2-yloxy)ethylamine dihydrochloride], the relative activity in data set [1] (fluorescence spectrophotometry) is reported as 2.9×10^2.
For `CNCCOc1ccc2cc(CN)ccc2c1.Cl.Cl` [compound 10, (2-(6-(Aminomethyl)naphthalen-2-yloxy)ethyl)methylamine dihydrochloride], the relative activity in data set [1] (fluorescence spectrophotometry) is recorded as 1.5×10^3.
The same measure, in the same setting: to `CN(C)CCOc1ccc2cc(CN)ccc2c1.Cl.Cl` [compound 11, (2-(6-(Aminomethyl)naphthalen-2-yloxy)ethyl)dimethylamine dihydrochloride] belongs 3.1×10^3.
As to `C[N+](C)(C)CCOc1ccc2cc(CN)ccc2c1.Cl.[Cl-]` [compound 12, (2-(6-(Aminomethyl)naphthalen-2-yloxy)ethyl)trimethylammonium chloride hydrochloride], the relative activity in [1] (fluorescence spectrophotometry) was 5.4×10^3. Also, the “substrate activity with BPAO (in words)” value is recorded as “metabolized quickly” at BPAO [2] and “good substrate” on BPAO [2] (listed as ANETA). Besides, the V0 at BPAO [2] (setting [10]) was determined as 62.3 nM/s; in data set [6] (setting [10]), 1.0 nM/s; in data set [3] (setting [10]), 1.3 nM/s; in data set [4] (setting [10]) it was 24.8 nM/s; in [5] (setting [10]), 0.6 nM/s. In addition, the “substrate activity with pkDAO (in words)” value in [6] is on record as “no significant substrate activity”; in data set [6] (listed as ANETA) it was “not a substrate”. The “substrate activity with AGAO (in words)” value in [3] is listed as “no significant substrate activity”. Moreover, in data set [4] (compared with BPAO), the “substrate activity with PPLO (in words)” value was “comparable rate”. Moreover, the figures for the “substrate activity with MAO-B (in words)” value in [5] and in data set [5] (listed as ANETA) were “no significant substrate activity” and “not a substrate”, respectively.
By IC50 is commonly meant the midpoint of a concentration-inhibition curve. `C=C=CCN` [compound 29, 1-Amino-2,3-butadiene]: the “slope of the Kitz and Wilson plot” value at BPAO [7] (inactivation at 2 °C, BPAO 50 nM) is given as 10.8; on BPAO [8] (BA assay, 2 °C), 10.2. Also, the IC50 was 250 nM at BPAO [7] (read-out: 5 min IC50, 30 °C); 125 nM on BPAO [7] (read-out: 10 min IC50, 30 °C); 1250 nM on BPAO [8] (read-out: 5 min IC50, BA assay with 1 µM BPAO, previous estimation).

The values are drawn from PMC2659760 (The Journal of organic chemistry, 2009).
